Among the data in ChEMBL document CHEMBL2203111, “An Hsp90 modulator that exhibits a unique mechanistic profile” (Bioorg Med Chem Lett, 2012) are IC50, Activity and inhibition values, retold here.

Assay [1] can be described thus: Competitive binding affinity to N-middle domain of HSP90 expressed in BL21(DE)3 Escherichia coli cells after 1 hr by immunoblotting analysis in the presence of 2-chlorobenzyl 4-((2R,5S,8S,11S,14R)-11,14-dibenzyl-8-isobutyl-5-isopropyl-13-methyl-3,6,9,12,15-pentaoxo-1,4,7,10,13-pentaazacyclopentadecan-2-yl)butylcarbamate.
The target of assay [2] is T1, Heat shock protein HSP90 (Homo sapiens) (UniProt P07900+P08238). As to the kind of experiment: Binding affinity to HSP90 in human HCT116 cells assessed as increase in staining intensity in cytosol at 5 uM after 72 hrs by immunofluorescence staining analysis. It counts as cell-based. The following applies: HCT-116. A digest of the protocol: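 HCT116 colon cancer cells treated 72 hours (DMSO as vehicle control, 17-AAG as reference Hsp90 inhibitor); Hsp90 visualized by immunofluorescence with a polyclonal anti-Hsp90 antibody, cytosolic staining intensity compared with DMSO-treated cells.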

The target in assay [3] is Glyceraldehyde-3-phosphate dehydrogenase (Homo sapiens) (UniProt P04406). Nature of the assay: Binding affinity to glyceraldehyde-3-phosphate dehydrogenase in human HCT116 cell lysates at 0.6 uM after 1 hr using coomassie blue staining by SDS-PAGE based pull down assay. Conditions: HCT-116. A digest of the protocol:
(§1)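 Biotinylated probe incubated with HCT116 cell lysate; neutravidin-agarose beads added to capture probe with bound proteins, beads washed ten times, proteins eluted in sample buffer and resolved by gel/Western blot. Controls: PEGylated biotin linker alone and DMSO.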

Assay [4] concerns the target T1, Heat shock protein HSP90 (Homo sapiens). As to the kind of experiment: Binding affinity to HSP90 in human HCT116 cell lysates at 0.6 uM after 1 hr using coomassie blue staining by SDS-PAGE based pull down assay. It counts as protein assay. Conditions: HCT-116. Summed up:
as §1

The subject of assay [5] is HCT-116. As to the kind of experiment: Binding affinity to actin in human HCT116 cell lysates at 0.6 uM after 1 hr using coomassie blue staining by SDS-PAGE based pull down assay. It counts as cell-free. Summed up:
as §1

For assay [6], the system named is HCT-116. As to the kind of experiment: Binding affinity to beta tubulin in human HCT116 cell lysates at 0.6 uM after 1 hr using coomassie blue staining by SDS-PAGE based pull down assay. It counts as cell-free. A digest of the protocol:
as §1

The target of assay [7] is Myosin-9 (Homo sapiens) (UniProt P35579). As to the kind of experiment: Binding affinity to myosin-9 in human HCT116 cell lysates at 0.6 uM after 1 hr using coomassie blue staining by SDS-PAGE based pull down assay. The following applies: HCT-116. A digest of the protocol:
as §1

In assay [8] the target is T1, Heat shock protein HSP90 (Homo sapiens). Nature of the assay: Binding affinity to HSP90 in human HCT116 cell lysates at 0.6 uM after 1 hr by Western blot based pull down assay. The following applies: HCT-116. It counts as protein assay. A digest of the protocol:
as §1

Assay [9] is described as follows: Inhibition of binding of recombinant HSP90 to his-tagged HER2 up to 10 uM by Western blotting analysis.
Assay [10] concerns HCT-116. As to the kind of experiment: Induction of apoptosis in human HCT116 cells assessed as PARP cleavage at 50 uM after 24 hrs by Western blotting analysis. It counts as functional. A digest of the protocol:
(§2)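 HCT116 cells treated 24 hrs with compound at 0–50 µM; cell lysates analyzed by Western blot for full-length PARP (~113 kDa) and cleaved fragments, full-length PARP quantified relative to untreated cells.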
For orientation: A western blot detects proteins with antibodies after separation by electrophoresis.

A short description of assay [11]: Inhibition of binding of recombinant HSP90 to his-tagged Akt up to 10 uM by Western blotting analysis.
Assay [12] has as its system HCT-116. As to the kind of experiment: Induction of apoptosis in human HCT116 cells assessed as PARP cleavage after 24 hrs by Western blotting analysis. It counts as functional, cell-based. Summed up:
as §2

Assay [13] can be described thus: Binding affinity to N-middle domain of HSP90 expressed in BL21(DE)3 Escherichia coli cells at 5 uM after 2 hrs by Western blotting method based pull down assay.

Calls of active or inactive are those of the source. No cut-off for these calls is given here. *1 amine or outer side, *2 acyl side, *3 side chain or, on linkers, in order; H or OH if unused. Where a SMILES comes first, the peptide text is derived from it. [ ]: non-standard residue; d: D form. X1 = O=C([C@H](N[*:1])[C@H](OCc1ccccc1)c1ccccc1)[*:2]; NMeV = CN[C@H](C(=O)O)C(C)C

Sequence of Myosin-9 (Homo sapiens) (P35579 whole entry): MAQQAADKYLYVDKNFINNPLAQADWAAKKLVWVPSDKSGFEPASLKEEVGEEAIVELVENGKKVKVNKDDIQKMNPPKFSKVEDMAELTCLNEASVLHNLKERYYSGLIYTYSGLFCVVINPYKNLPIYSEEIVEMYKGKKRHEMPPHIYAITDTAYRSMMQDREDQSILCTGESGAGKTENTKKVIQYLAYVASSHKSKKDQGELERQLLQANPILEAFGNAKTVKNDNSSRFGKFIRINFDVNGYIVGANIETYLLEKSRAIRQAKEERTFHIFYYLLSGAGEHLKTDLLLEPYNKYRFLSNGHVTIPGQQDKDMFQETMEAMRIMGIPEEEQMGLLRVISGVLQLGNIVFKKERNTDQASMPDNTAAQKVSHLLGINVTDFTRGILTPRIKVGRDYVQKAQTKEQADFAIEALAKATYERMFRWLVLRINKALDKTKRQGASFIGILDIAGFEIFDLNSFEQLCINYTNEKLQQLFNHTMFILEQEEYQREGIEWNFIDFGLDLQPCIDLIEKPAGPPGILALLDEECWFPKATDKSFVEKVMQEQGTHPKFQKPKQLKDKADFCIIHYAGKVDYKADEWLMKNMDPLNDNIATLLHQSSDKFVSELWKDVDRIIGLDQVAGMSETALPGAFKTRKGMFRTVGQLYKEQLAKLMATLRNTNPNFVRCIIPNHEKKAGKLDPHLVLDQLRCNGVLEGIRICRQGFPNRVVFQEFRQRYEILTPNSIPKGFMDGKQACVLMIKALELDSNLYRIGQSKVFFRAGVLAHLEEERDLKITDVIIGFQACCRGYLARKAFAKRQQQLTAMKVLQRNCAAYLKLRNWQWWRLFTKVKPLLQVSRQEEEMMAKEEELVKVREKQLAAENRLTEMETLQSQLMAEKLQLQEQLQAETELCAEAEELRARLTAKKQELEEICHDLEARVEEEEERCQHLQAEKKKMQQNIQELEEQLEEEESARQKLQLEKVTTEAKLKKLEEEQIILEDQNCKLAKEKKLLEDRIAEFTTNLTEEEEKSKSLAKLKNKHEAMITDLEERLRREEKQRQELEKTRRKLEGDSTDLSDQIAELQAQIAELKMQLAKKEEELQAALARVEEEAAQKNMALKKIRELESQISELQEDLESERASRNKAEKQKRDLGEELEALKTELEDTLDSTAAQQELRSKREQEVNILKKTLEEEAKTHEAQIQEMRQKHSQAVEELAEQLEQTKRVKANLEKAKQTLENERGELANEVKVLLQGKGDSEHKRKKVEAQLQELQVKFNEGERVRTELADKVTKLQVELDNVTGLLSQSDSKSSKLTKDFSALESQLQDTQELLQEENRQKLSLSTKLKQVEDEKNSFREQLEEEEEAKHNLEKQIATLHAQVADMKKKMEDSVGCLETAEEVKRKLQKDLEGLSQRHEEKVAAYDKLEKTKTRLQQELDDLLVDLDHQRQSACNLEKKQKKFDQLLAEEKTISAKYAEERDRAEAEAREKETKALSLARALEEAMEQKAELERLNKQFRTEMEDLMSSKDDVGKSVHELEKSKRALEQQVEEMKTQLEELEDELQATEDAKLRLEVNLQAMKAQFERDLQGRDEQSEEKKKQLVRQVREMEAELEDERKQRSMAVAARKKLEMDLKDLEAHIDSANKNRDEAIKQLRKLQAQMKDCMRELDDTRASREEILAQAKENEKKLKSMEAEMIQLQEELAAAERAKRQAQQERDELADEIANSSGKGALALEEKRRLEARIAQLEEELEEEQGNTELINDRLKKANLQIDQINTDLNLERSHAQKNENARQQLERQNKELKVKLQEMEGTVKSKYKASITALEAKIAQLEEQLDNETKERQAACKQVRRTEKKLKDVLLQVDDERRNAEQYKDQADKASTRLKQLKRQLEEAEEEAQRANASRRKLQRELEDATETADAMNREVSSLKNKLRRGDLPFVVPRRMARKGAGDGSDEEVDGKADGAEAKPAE
Sequence of Glyceraldehyde-3-phosphate dehydrogenase (Homo sapiens) (P04406 2-335 limits assumed): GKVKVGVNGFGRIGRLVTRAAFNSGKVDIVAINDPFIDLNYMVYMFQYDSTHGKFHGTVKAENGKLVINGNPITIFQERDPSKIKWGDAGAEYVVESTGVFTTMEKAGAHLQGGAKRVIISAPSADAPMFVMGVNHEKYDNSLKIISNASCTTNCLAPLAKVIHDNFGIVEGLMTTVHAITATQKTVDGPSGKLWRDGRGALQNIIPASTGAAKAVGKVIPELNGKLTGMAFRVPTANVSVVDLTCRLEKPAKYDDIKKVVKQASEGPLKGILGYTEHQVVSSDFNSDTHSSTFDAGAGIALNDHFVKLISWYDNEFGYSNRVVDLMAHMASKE

A word on the IC50: it is the concentration that inhibits the measured activity by half. With `CC(C)C[C@@H]1NC(=O)[C@H](C(C)C)N(C)C(=O)[C@@H](CC(C)C)NC(=O)[C@@H](Cc2ccccc2)NC(=O)[C@@H]([C@H](OCc2ccccc2)c2ccccc2)NC1=O` (cyclo(L[X1][dF][dL][NMeV])), the IC50 in assay [1] is 1.9 µM. In assay [2], the outcome was Active.

Take `CC(C)[C@@H]1NC(=O)[C@@H](CCCCNC(=O)OCc2ccccc2Cl)NC(=O)[C@@H](Cc2ccccc2)N(C)C(=O)[C@H](Cc2ccccc2)NC(=O)[C@H](CCCCNC(=O)CCOCCOCCOCCOCCNC(=O)CCCC[C@@H]2SC[C@@H]3NC(=O)N[C@@H]32)NC1=O`: the result in [3], in assay [4], in assay [5], in [6], in [7] and in assay [8] was inactive.

Turning to `CC(C)C[C@@H]1NC(=O)[C@H](C(C)C)NC(=O)[C@@H](CCCCNC(=O)OCc2ccccc2Cl)NC(=O)[C@@H](Cc2ccccc2)N(C)C(=O)[C@H](Cc2ccccc2)NC1=O`, the IC50 in [1] was 6.2 µM. Also, the inhibition entry in [9] and in assay [11] was “inactive” throughout. Further, the Activity was 48% in assay [10] and “Dose-dependent effect” in assay [12]. Also, the result in assay [2] was Active.

With `CC(C)C[C@@H]1NC(=O)[C@H](CCCCNC(=O)CCOCCOCCOCCOCCNC(=O)CCCC[C@@H]2SC[C@@H]3NC(=O)N[C@@H]32)NC(=O)[C@@H](CCCCNC(=O)OCc2ccccc2Cl)NC(=O)[C@@H](Cc2ccccc2)N(C)C(=O)[C@H](Cc2ccccc2)NC1=O`, the result in assay [3], in [4], in [5], in assay [13], in assay [6] and in [7] was Active. In addition, in assay [8], the outcome was Active.
